As usually defined, the IC50 is the midpoint of a concentration-inhibition curve.

Structures are written as SMILES. Converted amounts (≈) assume the structure as drawn.

From ChEMBL document CHEMBL2203201, “Synthesis and antimalarial evaluation of a screening library based on a tetrahydroanthraquinone natural product scaffold” (Bioorg Med Chem, 2012) come the findings set out here.

For test [1], the system named is Plasmodium falciparum. The test is described as follows: Antimalarial activity against chloroquine-resistant ring stage plasmodium falciparum Dd2 infected in erythrocytes assessed as [3H]hypoxanthine incorporation after 48 hrs by liquid scintillation counting. The class given is functional, organism-based. The essentials: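 Infected erythrocytes at 0.5% parasitemia and 2.5% hematocrit were plated into serial dilutions of test compound or chloroquine control. After 48 h under standard culture conditions, 0.5 μCi 3H-hypoxanthine was added per well and incubation continued 24 h. Cells were harvested onto filter mats and counted by scintillation. Inhibition was set against 0.5% DMSO controls, and IC50 was obtained by linear interpolation. Mean ± SD of three independent triplicate experiments.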

Another test has as its system NFF. The test can be described thus: Cytotoxicity against human NFF cells after 3 days by sulforhodamine B assay. It is filed as cell-based. The settings on record: 72 h. The method in brief: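 Neonatal foreskin fibroblasts grown in RPMI 1640 with 10% FCS and 1% streptomycin at 37 °C, 5% CO2, kept in log phase. Seeded at 3000/well and grown 24 h before treatment. Compounds diluted from DMSO into medium (≤1% DMSO); controls got matching DMSO. After 3 days, PBS wash, fixation in methylated spirits, total protein by sulforhodamine B. Triplicate, three independent experiments.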

The nature of test [2]: Selectivity index, ratio of IC50 for human NFF cells to IC50 for chloroquine-sensitive ring stage plasmodium falciparum 3D7.
Test [3] relates to Plasmodium falciparum. The test can be described thus: Antimalarial activity against chloroquine-sensitive ring stage plasmodium falciparum 3D7 infected in erythrocytes assessed as [3H]hypoxanthine incorporation after 48 hrs by liquid scintillation counting. It is filed as functional, organism-based. The method in brief:
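P. falciparum 3D7-infected type O+ erythrocytes (0.5% parasitemia, 2.5% hematocrit) incubated with serial dilutions for 48 h under standard culture conditions. 0.5 μCi 3H-hypoxanthine then added and culture continued a further 24 h. Incorporation counted by liquid scintillation against 0.5% DMSO controls. IC50 by linear interpolation of inhibition curves. Mean of three independent experiments, each in triplicate, ±SD.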

A further test relates to Pseudomonas aeruginosa. The test can be described thus: Antibacterial activity against Pseudomonas aeruginosa. It is filed as functional, organism-based.
In a further test the test system is Staphylococcus aureus. The test can be described thus: Antibacterial activity against Staphylococcus aureus. It is filed as functional, organism-based.

For the molecule `COC1=CC(=O)c2c(O)c3c(c(O)c2C1=O)C[C@@](C)(O)C[C@@H]3O`, the IC50 in the test with Plasmodium falciparum [1] was 11.1 µM; in the test on NFF, 43.7 µM; in the test with Plasmodium falciparum [3] it was 4.7 µM. Besides, the “Ratio IC50” value in test [2] is recorded as 9.3.

As for `COC1=CC(=O)c2c(O)c3c(c(O)c2C1=O)C[C@](C)(O)C[C@@H]3O`, the IC50 is 2.2 µM in the test with Plasmodium falciparum [1]; 15.6 µM in the test on NFF; greater than 50 µg/mL with Pseudomonas aeruginosa; 1.9 µM in the test on Plasmodium falciparum [3]; 3 µg/mL (≈ 9.37 µM) with Staphylococcus aureus. The “Ratio IC50” value in test [2] stood at 8.2.

For the molecule `COC1=CC(=O)c2c(O)c3c(c(O)c2C1=O)C[C@](C)(O)CC3`, the IC50 turned out to be 5.2 µM with Plasmodium falciparum [1], 54.6 µM in the test on NFF and 4.5 µM with Plasmodium falciparum [3]. The “Ratio IC50” value in test [2] is 12.1.

On to `CC(C)(C)OC(=O)NCCCNC1=CC(=O)c2c(O)c3c(c(O)c2C1=O)C[C@](C)(O)C[C@@H]3O`, for which the IC50 is 36.5 µM in the test with NFF and 6.7 µM with Plasmodium falciparum [3]. Moreover, in test [2], the “Ratio IC50” value amounted to 5.4.

Turning to `CCCNC1=CC(=O)c2c(O)c3c(c(O)c2C1=O)C[C@](C)(O)C[C@@H]3O`, the IC50 in the test with NFF came to 78.8 µM; in the test with Plasmodium falciparum [3], 4.3 µM. In addition, in test [2], the “Ratio IC50” value is recorded as 18.3.

With `C[C@]1(O)Cc2c(O)c3c(c(O)c2[C@@H](O)C1)C(=O)C=C(NCCCN)C3=O`, the IC50 in the test with NFF is 89.8 µM; in the test with Plasmodium falciparum [3] it was 16.5 µM. Further, the “Ratio IC50” value in test [2] is on record as 5.4.

Consider `COCCNC1=CC(=O)c2c(O)c3c(c(O)c2C1=O)C[C@](C)(O)C[C@@H]3O`, for which the IC50 in the test with NFF stood at 84.3 µM; with Plasmodium falciparum [3], 10.3 µM. Further, the “Ratio IC50” value in test [2] is given as 8.2.

Turning to `C[C@]1(O)Cc2c(O)c3c(c(O)c2[C@@H](O)C1)C(=O)C=C(NCCc1ccccc1)C3=O`, the 50% inhibitory concentration (IC50) in the test on NFF was found to be 3.5 µM; in the test on Plasmodium falciparum [3] it was 3.8 µM. Moreover, the “Ratio IC50” value in test [2] stood at 0.9.

Consider `C[C@]1(O)Cc2c(O)c3c(c(O)c2[C@@H](O)C1)C(=O)C=C(NCCc1ccc(O)cc1)C3=O`, for which the IC50 with NFF worked out at 23.3 µM; in the test with Plasmodium falciparum [3], 2.4 µM. The “Ratio IC50” value in test [2] amounted to 9.7.

As to `C[C@]1(O)Cc2c(O)c3c(c(O)c2[C@@H](O)C1)C(=O)C=C(NCCc1ccc(Cl)cc1)C3=O`, the figures for the IC50 in the test on NFF and in the test with Plasmodium falciparum [3] were 66 µM and 4.2 µM, respectively. Besides, the “Ratio IC50” value in test [2] is on record as 15.7.

Turning to `C[C@]1(O)Cc2c(O)c3c(c(O)c2[C@@H](O)C1)C(=O)C=C(NCCN1CCOCC1)C3=O`, the IC50 was 62 µM in the test with NFF and 15.8 µM with Plasmodium falciparum [3]. Besides, the “Ratio IC50” value in test [2] is 3.9.

As to `C[C@]1(O)Cc2c(O)c3c(c(O)c2[C@@H](O)C1)C(=O)C=C(NCc1ccccc1)C3=O`, the figures for the IC50 in the test on NFF and with Plasmodium falciparum [3] were 10.7 µM and 7.4 µM, respectively. In addition, the “Ratio IC50” value in test [2] was 1.4.

Turning to `CNC1=CC(=O)c2c(O)c3c(c(O)c2C1=O)C[C@](C)(O)C[C@@H]3O`, the half-maximal inhibitory concentration (IC50) was determined as 59.1 µM in the test on NFF and 6.9 µM with Plasmodium falciparum [3]. The “Ratio IC50” value in test [2] is 8.6.

In the case of `C[C@]1(O)Cc2c(O)c3c(c(O)c2[C@@H](O)C1)C(=O)C=C(NCCN1CCCC1)C3=O`, the values for the IC50 in the test with NFF and with Plasmodium falciparum [3] were 15.9 µM and 6.3 µM, respectively. Besides, the “Ratio IC50” value in test [2] is given as 2.5.

Turning to `COc1cc(O)c2c(c1O)C(=O)c1cc(C)ccc1C2=O` [AUSTROCORTIRUBIN], the values for the IC50 with Plasmodium falciparum [1], in the test on NFF and with Plasmodium falciparum [3] were greater than 50 µM, 76 µM and greater than 50 µM, respectively.

`CCN(CC)CCCC(C)Nc1ccnc2cc(Cl)ccc12` (stereo unspecified) [CHLOROQUINE] displayed a concentration for half-maximal inhibition (IC50) in the test on NFF of 37.3 µM.
